Each block holds one compound with its values, some of them ahead of it. Calls of active or inactive are those of the source. No cut-off for these calls is given here.
Legend:
[1] = Inhibition of bacterial VIM2 (27 to 266 residues) expressed in Escherichia coli Transetta (DE3) cells using FC-5 as substrate by fluorescence assay; set-up: species or system Bacteria
[2] = Inhibition of bacterial NDM1 (1 to 270 residues) expressed in Escherichia coli Transetta (DE3) cells using FC-5 as substrate by fluorescence assay; set-up: species or system Bacteria
[3] = species: Danio rerio; experiment: Toxicity in FLK-1 promoter EGFP transgenic zebrafish embryos assessed as effect on morphology at 20 uM incubated for 4 to 96 hrs post fertilization by fluorescence microscopic analysis; type: organism-based; conditions: in vivo
[4] = Inhibition of bacterial VIM2 (27 to 266 residues) expressed in Escherichia coli Transetta (DE3) cells using FC-5 as substrate in presence of 1 uM Zn2+ by fluorescence assay; set-up: species or system Bacteria
In short: (§1)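 VIM-2 inhibition determined as dose-inhibition curves, with the assay run at added Zn(II) of 0, 1 or 100 µM.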

[5] = Inhibition of bacterial VIM2 (27 to 266 residues) expressed in Escherichia coli Transetta (DE3) cells using FC-5 as substrate in presence of 100 uM Zn2+ by fluorescence assay; set-up: species or system Bacteria; in short: as §1
[6] = tested on: Bacteria; experiment: Reversible inhibition of bacterial VIM2 (27 to 266 residues) expressed in Escherichia coli Transetta (DE3) cells at 0.77 uM using FC-5 as substrate up to 500 secs by jump dilution assay
In short: (§2)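 Jump-dilution reversibility test. VIM-2 at 100-fold its activity-assay concentration was preincubated with inhibitor for 30 min at room temperature, then rapidly diluted 100-fold, and enzyme activity was followed.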

[7] = tested on: HEK-293T; experiment: Cytotoxicity against HEK293T cells assessed as reduction in cell viability at 50 uM after 72 hrs by MTT assay relative to control; type: cell-based; conditions: human
[8] = species: Danio rerio; experiment: Toxicity in FLK-1 promoter EGFP transgenic zebrafish embryos assessed as death at 20 uM incubated for 4 to 96 hrs post fertilization by fluorescence microscopic analysis; type: organism-based; conditions: in vivo
[9] = species: Danio rerio; experiment: Toxicity in FLK-1 promoter EGFP transgenic zebrafish embryos assessed as limited mobility at 20 uM incubated for 4 to 96 hrs post fertilization by fluorescence microscopic analysis; type: organism-based; conditions: in vivo
[10] = target: Metallo-beta-lactamase (Escherichia coli) (UniProt Q5U7L7); experiment: Inhibition of Escherichia coli VIM2 expressed in Escherichia coli DH5alpha assessed as potentiation of meropenem induced antibacterial activity by measuring meropenem MIC at 100 uM after 16 to 20 hrs by CLSI broth microdilution method (reference value: 16 microg/ml)
In short: (§3)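 MICs of meropenem against E. coli DH5α carrying a VIM-2-encoding plasmid, and against a control E. coli strain, with meropenem alone or combined with inhibitor at fixed 100, 200 or 500 µM. Fold change is the MIC shift relative to meropenem alone.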

[11] = target: Metallo-beta-lactamase (Escherichia coli) (UniProt Q5U7L7); experiment: Inhibition of Escherichia coli VIM2 expressed in Escherichia coli DH5alpha assessed as potentiation of meropenem induced antibacterial activity by measuring meropenem MIC at 200 uM after 16 to 20 hrs by CLSI broth microdilution method (reference value: 16 microg/ml); in short: as §3
[12] = target: Metallo-beta-lactamase (Escherichia coli) (UniProt Q5U7L7); experiment: Inhibition of Escherichia coli VIM2 expressed in Escherichia coli DH5alpha assessed as potentiation of meropenem induced antibacterial activity by measuring meropenem MIC at 500 uM after 16 to 20 hrs by CLSI broth microdilution method (reference value: 16 microg/ml); in short: as §3
[13] = tested on: Escherichia coli; experiment: Growth inhibition of Escherichia coli DH5alpha after 16 to 20 hrs by CLSI broth microdilution method; type: organism-based, DH5[alpha]; conditions: in vivo; in short: as §3
[14] = tested on: Escherichia coli; experiment: Potentiation of meropenem induced antibacterial activity against Escherichia coli DH5alpha by measuring meropenem MIC at 100 uM after 16 to 20 hrs by CLSI broth microdilution method (reference value: <0.25 microg/ml); type: functional; conditions: DH5[alpha]; in short: as §3
[15] = tested on: Escherichia coli; experiment: Potentiation of meropenem induced antibacterial activity against Escherichia coli DH5alpha by measuring meropenem MIC at 200 uM after 16 to 20 hrs by CLSI broth microdilution method (reference value: <0.25 microg/ml); type: functional; conditions: DH5[alpha]; in short: as §3
[16] = tested on: Escherichia coli; experiment: Potentiation of meropenem induced antibacterial activity against Escherichia coli DH5alpha by measuring meropenem MIC at 500 uM after 16 to 20 hrs by CLSI broth microdilution method (reference value: <0.25 microg/ml); type: functional; conditions: DH5[alpha]; in short: as §3
[17] = target: Metallo-beta-lactamase (Escherichia coli) (UniProt Q5U7L7); experiment: Inhibition of Escherichia coli VIM2 expressed in Escherichia coli DH5alpha assessed as potentiation of meropenem induced antibacterial activity by measuring fold reduction of meropenem MIC after 16 to 20 hrs by CLSI broth microdilution method relative to control; in short: as §3
[18] = species: Danio rerio; experiment: Toxicity in FLK-1 promoter EGFP transgenic zebrafish embryos assessed as effect on angiogenesis at 20 uM incubated for 4 to 96 hrs post fertilization by fluorescence microscopic analysis; type: organism-based; conditions: in vivo
[19] = tested on: Escherichia coli; experiment: Growth inhibition of Escherichia coli DH5alpha expressing Escherichia coli VIM2 after 16 to 20 hrs by CLSI broth microdilution method; type: organism-based, DH5[alpha]; conditions: in vivo; in short: as §3
[20] = tested on: Bacteria; experiment: Reversible inhibition of bacterial VIM2 (27 to 266 residues) expressed in Escherichia coli Transetta (DE3) cells at 7.5 uM using FC-5 as substrate up to 500 secs by jump dilution assay; in short: as §2
[21] = tested on: Bacteria; experiment: Reversible inhibition of bacterial VIM2 (27 to 266 residues) expressed in Escherichia coli Transetta (DE3) cells at 0.14 uM using FC-5 as substrate up to 500 secs by jump dilution assay; in short: as §2
[22] = Inhibition of N-terminal his-tagged bacterial VIM2 (27 to 266 residues) expressed in Escherichia coli BL21(DE3) pLyS cells; set-up: species or system Bacteria
[23] = Inhibition of N-terminal his-tagged bacterial NDM1 expressed in Escherichia coli BL21(DE3) pLyS cells; set-up: species or system Bacteria

IC50 [1]: 0.121 µM | pIC50 [1]: 6.92 | IC50 [2]: 7 µM | pIC50 [2]: 5.16
Compound: C[C@H](CS)C(=O)N[C@H](Cc1ccccc1)C(=O)O

IC50 [1]: 0.276 µM | pIC50 [1]: 6.56 | IC50 [2]: 73.1 µM | pIC50 [2]: 4.14
Compound: C[C@H](CS)C(=O)N[C@H](Cc1ccc(O)cc1)C(=O)O

Compound: C[C@H](CS)C(=O)N[C@H](C(=O)O)c1ccc(O)cc1
IC50 [1]: 0.077 µM | pIC50 [1]: 7.11 | IC50 [2]: 24 µM | pIC50 [2]: 4.62 | Activity [3]: Non-Toxic | IC50 [4]: 0.0729 µM | IC50 [5]: 0.066 µM | inhibition [6]: inactive | Activity [7]: Non-Toxic | Activity [8]: Non-Toxic | Activity [9]: Non-Toxic | MIC [10]: 16 mg/L | MIC [11]: 16 mg/L | MIC [12]: 8 mg/L | MIC [13]: > 128 mg/L | MIC [14]: < 0.25 mg/L | MIC [15]: < 0.25 mg/L | MIC [16]: < 0.25 mg/L | fold change (FC) [17]: 2 to 4 | Activity [18]: Non-Toxic | MIC [19]: > 128 mg/L

IC50 [1]: 0.121 µM | pIC50 [1]: 6.92 | IC50 [2]: 11.7 µM | pIC50 [2]: 4.93
Compound: C[C@H](CS)C(=O)N[C@H](C(=O)O)c1ccc(F)cc1

Compound: C[C@H](CS)C(=O)N1CCC[C@H]1C(=O)O [CAPTOPRIL]
inhibition [20]: Active

Compound: C[C@H](CS)C(=O)N[C@@H](C(=O)O)c1ccc(O)cc1
IC50 [1]: 0.00957 to 0.0137 µM | pIC50 [1]: 7.86 | IC50 [2]: 3.57 µM | pIC50 [2]: 5.45 | Activity [3]: Non-Toxic | IC50 [4]: 0.0148 µM | IC50 [5]: 0.0123 µM | inhibition [21]: inactive | Activity [7]: 8% | Activity [8]: Non-Toxic | Activity [9]: Non-Toxic | MIC [10]: 8 mg/L | MIC [11]: 8 mg/L | MIC [12]: 4 mg/L | MIC [13]: > 128 mg/L | MIC [14]: < 0.25 mg/L | MIC [15]: < 0.25 mg/L | MIC [16]: < 0.25 mg/L | fold change (FC) [17]: 2 to 4 | Activity [18]: Non-Toxic | MIC [19]: > 128 mg/L

IC50 [1]: 0.039 µM | pIC50 [1]: 7.41 | IC50 [2]: 8.77 µM | pIC50 [2]: 5.06
Compound: C[C@H](CS)C(=O)N[C@H](C(=O)O)c1ccccc1

IC50 [1]: 0.057 µM | pIC50 [1]: 7.25 | IC50 [2]: 20.5 µM | pIC50 [2]: 4.69
Compound: C[C@H](CS)C(=O)N[C@@H](C(=O)O)c1ccccc1

IC50 [22]: 4.55 µM | pIC50 [22]: 5.34
Compound: C[C@H](CS)C(=O)N1CCC[C@@H]1C(=O)O [D-CAPTOPRIL]

IC50 [22]: 0.05 µM | pIC50 [22]: 7.26 | IC50 [23]: 64.8 µM | pIC50 [23]: 4.19
Compound: C[C@H](CS)C(=O)N[C@H](Cc1c[nH]c2ccccc12)C(=O)O

IC50 [1]: 0.49 µM | pIC50 [1]: 6.31 | IC50 [2]: 326 µM | pIC50 [2]: 3.49
Compound: C[C@H](CS)C(=O)N[C@@H](Cc1ccc(O)cc1)C(=O)O

IC50 [1]: 2.85 µM | pIC50 [1]: 5.55 | IC50 [2]: 233 µM | pIC50 [2]: 3.63
Compound: C[C@H](CS)C(=O)N[C@@H](Cc1ccccc1)C(=O)O

IC50 [22]: 1.06 µM | pIC50 [22]: 5.97 | IC50 [23]: 24.8 µM | pIC50 [23]: 4.61
Compound: C[C@H](CS)C(=O)N[C@@H](Cc1c[nH]c2ccccc12)C(=O)O

IC50 [1]: 0.055 µM | pIC50 [1]: 7.26 | IC50 [2]: 5.59 µM | pIC50 [2]: 5.25
Compound: C[C@H](CS)C(=O)N[C@@H](C(=O)O)c1ccc(F)cc1
